# Bioassay records (PubChem)
# ZTA DNA inh: blocks Epstein-Barr virus ZTA, an EBNA-1 counter-screen. ZTA-DNA binding, fluorescence polarization. inhibition, % at 11 µM. 320,000 compounds, 0.15% hits; in the data active means inhibition above about 33%
# Target sequence (P03206 whole entry, looked up): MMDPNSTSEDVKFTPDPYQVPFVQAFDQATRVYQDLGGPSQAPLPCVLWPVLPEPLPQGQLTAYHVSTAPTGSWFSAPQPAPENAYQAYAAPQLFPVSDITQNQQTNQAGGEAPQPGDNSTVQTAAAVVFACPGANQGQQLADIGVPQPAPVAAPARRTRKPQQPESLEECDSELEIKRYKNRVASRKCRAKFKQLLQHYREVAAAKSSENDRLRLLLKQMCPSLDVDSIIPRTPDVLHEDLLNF
# eIF4H FP inh: inhibitors of RNA binding by human eIF4H; Q15056; eIF4H fluorescence polarization binding assay; inhibition, % at 35 µM; 290,000 compounds, 0.94% hits; AID 2012;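 further: calls also rest on retests at 20 µM and on dose response follow-up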
# PABP polyA inh: blocks human PABP binding to poly(A) RNA; P11940; fluorescence polarization; inhibition, % at 35 µM; 290,000 compounds, 1% hits;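 further: calls also rest on retests at 20 µM and on dose response follow-up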
# PABP1 MLLE inh: blocks PAM2 peptide binding to the PABP1 MLLE domain | inhibition, % at 20 µM | 360,000 compounds, 0.36% hits | GST-MLLE / FITC-PAM2 fluorescence polarization; in the data active means inhibition above about 35%, passing the limit was not always enough;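 further: plate controls were DMSO wells with GST-MLLE for no effect and wells lacking GST-MLLE protein for full effect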
# HCV NS3 hel inh: inhibitors of Hepatitis C virus NS3 helicase. NS3 helicase DNA unwinding, Cy5 molecular beacon fluorescence. inhibition, % at 10.9 µM. 290,000 compounds, 0.56% hits;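 active means inhibition above the mean of all tested compounds plus 3 SD, set per campaign, cut at about 35% in these data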;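 further: 0% = DMSO wells and 100% = thioflavine S control wells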
#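 Test system: hepatitis C virus NS3 helicase domain fragment enzyme. Also added: annealed dual-labelled DNA beacon duplex, ATP-started. Timing: 60 min unwinding reaction at 25 °C after ATP addition. Technique: Cy5 fluorescence. Measure: % inhibition of unwinding.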
# EBNA-1 inh: blocks EBNA-1 binding to DNA; EBNA-1 DNA binding, fluorescence polarization; inhibition, % at 14.8 µM; 300,000 compounds, 0.34% hits; in the data active means inhibition above about 28%
# * marks the source's active call; other numbers are inactive results; ? = inconclusive; · = no result given; + = active, no number. Most compounds without a hit are left out; they make up all but 2.1% or so of the library. Unless noted, how the calls were made is not given here.
SMILES,ZTA DNA inh,eIF4H FP inh,PABP polyA inh,PABP1 MLLE inh,HCV NS3 hel inh,EBNA-1 inh
CCc1ccc(NC(=O)c2ccc3c(c2)C(=O)N(Cc2ccco2)C3=O)cc1,10.6,56.7*,4.4*,15.6,31.4,16.6
Cc1cc(/C=N/NC(=O)c2ccncc2)c(C)n1-c1ccccc1,0.1,4.9,-0.8,-15.9,12.6,-8.8
Cc1[nH]c2ccccc2c1C(O)c1ccncc1 (stereo not given),9.6,13.4,-2.3,6.3,-9.6,0.7
Cc1sc2nc(SCC(=O)NCc3ccco3)n(C)c(=O)c2c1C,5.8,2.2,1.5,-3.9,-3.2,0.0
COc1ccc(-c2nc(C)ncc2-c2csc(C)n2)c(O)c1,3.2,73.0*,+,13.0,2.3,1.9
CN(/N=C/c1ccc(-c2ccc([N+](=O)[O-])cc2)o1)c1ccccc1,-10.9,47.8,5.5,-116.5,-12.9,-6.2
C/C(=N\NC(=S)Nc1cccc(C)c1)c1cccc(N)c1,-13.2,-2.4,10.6,33.0,-6.3,-11.4
Cc1ccccc1S(=O)Cc1ccc(C(=O)N2CCN(C(=O)c3ccco3)CC2)o1 (stereo not given),6.4,-9.3,-1.1,-6.0,5.6,6.3
Cc1ccc(-n2nc3cc(C)c(NC(=S)NC(=O)/C=C/c4ccco4)cc3n2)cc1,-5.0,67.5*,0.3*,-4.6,24.6,6.5
COc1cc(/C=C2\SC(=O)N(c3cccc(Cl)c3)C2=O)cc([N+](=O)[O-])c1O,·,·,·,84.8*,22.9,·
C/C(Cl)=C\Cn1c(O)c(N=NC(N)=S)c2cc(Br)ccc21,7.0,12.9,2.8,43.6*,9.2,-6.9
COc1ccc(CCN2C(=O)NC(NC(C)=O)(C(F)(F)F)C2=O)cc1OC (stereo not given),5.9,-3.1,83.1*,-4.8,-2.7,-4.9
CCn1c(=O)n(CC)c2cc(NC(=O)C(C)c3ccccc3)c(Br)cc21 (stereo not given),-17.4,·,·,-58.7,-3.6,-5.6
C=C(C)C(=O)Nc1cccc(C2=NOC3(C2)C[C@@H](C(N)=O)N(C(=O)C(=C)C)C3)c1 (stereo not given in full),24.1,93.0*,61.0*,6.7,·,9.2
c1coc(-c2ncc[nH]2)c1,4.8,102.4*,127.9*,18.5,-3.8,4.0
O=C(Nc1ccccc1Cl)C(Cl)C(=O)c1ccccc1 (stereo not given),·,8.0*,69.2,22.9,10.0,·
S=c1[nH]nc(-c2ccncc2)n1/N=C/C=C/c1ccco1,-6.6,96.5*,94.0*,-1.3,28.6,-0.7
O=C(O)C1CC=CCC1C(=O)c1ccccc1 (stereo not given),-16.8,-3.6,4.9,-9.8,0.6,-5.2
N#Cc1ccc(/C=C/C(=O)c2ccco2)cc1,15.6,10.8,3.4,-109.2,-0.3,10.9
CC1CCN(C(=O)c2nc[nH]c2C(=O)N2CCc3ccccc3C2)CC1,9.2,·,·,11.0,·,·
O=C(O)c1ccc2c(c1)CCC2,-11.7,3.3*,54.2*,4.6,-13.0,-0.7
Cc1ccc(NC(=S)Nc2ccc3[nH]c(=O)[nH]c3c2)cc1C,-10.9,5.9,-4.1,42.8*,-0.5,-2.9
Cc1ccc(Oc2c(CO)c(-c3ccccc3)nn2C)cc1,6.8,-1.2,26.8,-4.8,0.3,-5.0
Cc1ccccc1CNC1CCCCC1,-21.6,-15.8,21.0,20.7,8.4,-7.5
O=C(O)c1ccc(COc2ccccc2/C=C2\NC(=O)N(Cc3ccc(F)cc3)C2=O)cc1,12.7,-2.5,-2.8,-4.2,7.3,-0.1
SMILES,ZTA DNA inh,eIF4H FP inh,PABP polyA inh,PABP1 MLLE inh,HCV NS3 hel inh,EBNA-1 inh
Oc1cc(CNC2CCCCC2)c(O)cc1CNC1CCCCC1,·,·,·,52.6*,·,·
O=c1c2ccccc2sn1-c1ccc(F)cc1,-12.5,·,·,36.9*,·,·
Cc1cccn2c(=O)c3cc(C(=O)N4CCCCC4)sc3nc12,-3.9,-5.7,20.6,0.7,-3.8,3.8
Cc1c(OCC(=O)NC(Cc2ccc(Cl)cc2)C(=O)O)ccc2c3c(c(=O)oc12)CCC3 (stereo not given),16.8,-8.4,13.8,23.3,29.3,2.8
O=C(COC(=O)c1cc(S(=O)(=O)N2CCOCC2)ccc1F)Nc1c(Cl)cccc1C(F)(F)F,10.2,·,·,0.4,·,6.5
C=CCn1c(CSc2ccccc2[N+](=O)[O-])n[nH]c1=S,-8.0,84.0*,21.2*,-6.0,30.8,-1.0
Nc1nc(-c2ccccc2)c(-c2ccccc2)n1N,-7.9,54.0,37.4*,3.5,-11.3,-5.0
O=C(Nc1ccccc1)N(C1=NCCC1)c1ccccc1,-0.5,-4.5,-1.4,-12.8,2.6,8.3
Cc1cccc(-n2nc(C)c3c(C(=O)O)cc(-c4cccs4)nc32)c1,-3.4,6.3,20.3,2.2,7.7,3.3
O=C(C1=C(O)C(=O)N(Cc2ccco2)C1c1cccc(O)c1)c1ccco1 (stereo not given),-22.2,-8.7,14.7,-11.3,5.1,-2.4
COc1ccc(N(CC(=O)NN=C2CCCC2)S(=O)(=O)c2ccccc2)cc1Cl,13.7,-5.8,8.9,-2.6,-6.1,10.5
N#Cc1c(/N=C/c2ccco2)sc2c1CCC2,12.6,11.8,31.2,9.4,30.0,-11.8
CCOC(=O)c1sc(=S)n(-c2ccc3c(c2)OCO3)c1N,-14.1,1.3,11.8,40.0*,-6.2,0.1
Cc1ccc(-n2nnnc2SCC(=O)NNC(=O)c2ccc([N+](=O)[O-])cc2)cc1,0.1,-18.3,-19.7,-41.8,0.5,0.6
Cc1ccc(Sc2ncccc2COC(=O)NC(C)C)cc1,0.6,+,52.7*,-13.7,0.8,-6.3
Cc1cccn2c(=O)c3cc(C(=O)NC4CCCCC4)c(=N)n(Cc4ccccc4)c3nc12,-10.2,-2.6,2.0,-0.7,-18.0,1.8
Cc1ccc(-n2nnc3c(=O)n(CC(=O)c4ccccc4)cnc32)cc1,-1.1,-2.3,4.3,-20.8,8.6,21.8
CCCCN(CCCC)CCCNC(=O)C12CN(Cc3ccccc3)CC1C(c1cccc([N+](=O)[O-])c1)=NO2 (stereo not given),1.3,-6.4,5.5,0.4,-72.2,-2.4
O=C1/C(=C/C=C/c2ccccc2)Oc2c1ccc(O)c2CN1CCN(CCO)CC1,-8.1,?,?,-14.3,-62.4,3.8
CC(=O)c1cc(O)c2ccccc2c1O,-17.3,12.8,31.7,41.3*,12.3,-14.2
Nc1nc(SCc2ccccc2Cl)nc2nc3c(cc12)CCCC3,-5.5,-6.8,-7.8,-17.0,1.2,1.7
CCOC(=O)CSc1nc2c(sc(=S)n2-c2ccccc2OC)c(=O)n1Cc1ccco1,10.4,3.7,-9.3,38.2*,-2.6,-6.6
COC(=O)/C=C(\C)N=Nc1c(O)[nH]c2ccccc12,13.5,8.6*,58.3*,2.6,18.7,8.7
Cc1ccc(N(C(=O)Nc2ccccc2)C2=NCCC2)cc1,-11.1,88.3*,54.1*,10.0,3.6,-0.4
C=CCc1cccc2cc(C(=O)Nc3ccc(S(=O)(=O)Nc4nnc(CC)s4)cc3)c(=O)oc12,2.5,67.2*,8.6*,16.1,22.3,14.0
